Measurements: ChEMBL document CHEMBL1148541, “Biological evaluation of 1-alkyl-3-phenylthioureas as orally active HDL-elevating agents” (Bioorg Med Chem Lett, 2006)
Values belong to the compound of their own block, whether it stands above or below them. Activity calls are given as the source filed them. No cut-off for these calls is given here.

Legend:
Rattus norvegicus [1] = organism: Rattus norvegicus; experiment: Increase in liver enzyme Alkaline phosphatase; assay type: functional; design: concentration or dose not given beside the values
Rattus norvegicus [2] = experiment: Increase of total cholesterol level in cholesterol-fed male rats at 62 mg/kg/day relative to control; assay type: functional
Summary of the method: (§1)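 Dietary (ad libitum) dosing of groups of six male Sprague–Dawley rats on a cholesterol diet for 8 days. Serum total cholesterol was quantitated enzymatically by a colorimetric method and expressed as % change relative to untreated controls, with significance at p < 0.05.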

Rattus norvegicus [3] = experiment: Weight gain in cholesterol-fed male rats at 62 mg/kg/day relative to control; assay type: functional
Summary of the method: (§2)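 Groups of six male Sprague–Dawley rats on a cholesterol diet received the compound in the diet, ad libitum, over 8 days. Body weight gain is reported as % change relative to untreated controls.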

[4] = target: T1, Peroxisome proliferator-activated receptor alpha (Rattus norvegicus, UniProt P37230); experiment: Activity against PPAR-alpha
T1 sequence (P37230 whole entry): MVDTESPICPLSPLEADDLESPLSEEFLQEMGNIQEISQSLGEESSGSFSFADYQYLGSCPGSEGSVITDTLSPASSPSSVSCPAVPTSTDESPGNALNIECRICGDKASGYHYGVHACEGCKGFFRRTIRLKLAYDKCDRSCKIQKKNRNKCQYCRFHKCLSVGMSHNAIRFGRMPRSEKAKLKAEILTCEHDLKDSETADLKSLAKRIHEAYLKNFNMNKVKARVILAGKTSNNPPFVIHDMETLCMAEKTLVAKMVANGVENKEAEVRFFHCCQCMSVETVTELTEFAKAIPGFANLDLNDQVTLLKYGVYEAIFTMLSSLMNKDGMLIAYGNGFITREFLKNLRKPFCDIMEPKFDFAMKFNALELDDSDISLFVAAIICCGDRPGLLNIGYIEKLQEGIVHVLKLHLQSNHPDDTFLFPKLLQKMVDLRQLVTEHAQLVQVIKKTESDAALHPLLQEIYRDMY

Rattus norvegicus [5] = experiment: Triglyceride level in cholesterol-fed male rats at 62 mg/kg/day relative to control; assay type: functional
Summary of the method: (§3)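 Male Sprague–Dawley rats on a cholesterol diet, in groups of six, received the compound in the diet ad libitum for 8 days. Serum triglycerides are expressed as % change relative to untreated controls, with significance at p < 0.05 versus controls.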

Rattus norvegicus [6] = experiment: Increase of HDL level in cholesterol-fed male rats by FPLC method at 62 mg/kg/day relative to control; assay type: functional
Summary of the method: (§4)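 Groups of six male Sprague–Dawley rats on a cholesterol diet received drug in the diet, ad libitum, for 8 days. Serum lipoproteins separated by FPLC, adapted for robotic automation, and cholesterol quantitated enzymatically by colorimetry. HDL given as % change versus untreated controls, with significance set at p < 0.05.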

[7] = target: T2, Peroxisome proliferator-activated receptor delta (Homo sapiens, UniProt Q03181); experiment: Activity against PPAR-delta
T2 sequence (Q03181 whole entry): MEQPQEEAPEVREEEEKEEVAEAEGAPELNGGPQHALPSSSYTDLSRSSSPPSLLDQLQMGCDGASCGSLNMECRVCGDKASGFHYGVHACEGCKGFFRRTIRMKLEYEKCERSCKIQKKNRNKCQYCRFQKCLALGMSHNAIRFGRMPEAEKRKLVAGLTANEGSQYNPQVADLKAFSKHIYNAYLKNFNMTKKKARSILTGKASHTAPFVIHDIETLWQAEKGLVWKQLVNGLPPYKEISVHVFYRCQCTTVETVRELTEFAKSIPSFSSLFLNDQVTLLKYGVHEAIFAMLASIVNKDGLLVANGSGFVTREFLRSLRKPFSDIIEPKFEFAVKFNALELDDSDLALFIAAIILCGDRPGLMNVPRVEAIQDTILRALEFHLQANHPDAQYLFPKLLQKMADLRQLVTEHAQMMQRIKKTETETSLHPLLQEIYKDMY

Rattus norvegicus [8] = organism: Rattus norvegicus; experiment: Increase in liver enzyme Aspartate aminotransferase; assay type: functional; design: concentration or dose not given beside the values
Rattus norvegicus [9] = experiment: Increase of HDL level in cholesterol-fed male rats by ultracentrifugation method at 62 mg/kg/day relative to control; assay type: functional
Summary of the method: (§5)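 Cholesterol-fed male Sprague–Dawley rats, six per group, given drug in the diet ad libitum for 8 days. Serum lipoproteins separated by classical ultracentrifugation and HDL cholesterol measured by an enzymatic colorimetric method. Expressed as % change versus untreated controls, with significance set at p < 0.05.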

Rattus norvegicus [10] = experiment: Increase of Apolipoprotein A-I level in cholesterol-fed male rats at 62 mg/kg/day relative to control; assay type: functional
Summary of the method: (§6)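 Drug mixed into diet, fed ad libitum for 8 days to groups of six male Sprague–Dawley rats on a cholesterol diet. Serum Apo A-I measured by SDS–polyacrylamide gel electrophoresis or by rat competition ELISA. Reported as % change versus untreated controls, with significance set at p < 0.05.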

Rattus norvegicus [11] = experiment: Triglyceride level in cholesterol-fed male rats at 63 mg/kg/day relative to control; assay type: functional; summary of the method: as §3
Rattus norvegicus [12] = experiment: Increase of total cholesterol level in cholesterol-fed male rats at 63 mg/kg/day relative to control; assay type: functional; summary of the method: as §1
Rattus norvegicus [13] = experiment: Weight gain in cholesterol-fed male rats at 63 mg/kg/day relative to control; assay type: functional; summary of the method: as §2
Rattus norvegicus [14] = experiment: Increase of HDL level in cholesterol-fed male rats by FPLC method at 63 mg/kg/day relative to control; assay type: functional; summary of the method: as §4
Rattus norvegicus [15] = experiment: Increase of Apolipoprotein A-I level in cholesterol-fed male rats at 63 mg/kg/day relative to control; assay type: functional; summary of the method: as §6
Rattus norvegicus [16] = experiment: Increase of HDL level in cholesterol-fed male rats by ultracentrifugation method at 63 mg/kg/day relative to control; assay type: functional; summary of the method: as §5
Rattus norvegicus [17] = experiment: Increase of HDL level in cholesterol-fed male rats by FPLC method at 55 mg/kg/day relative to control; assay type: functional; summary of the method: as §4
Rattus norvegicus [18] = organism: Rattus norvegicus; experiment: Increase in liver enzyme Alanine aminotransferase; assay type: functional
Rattus norvegicus [19] = experiment: Increase of HDL level in cholesterol-fed male rats by ultracentrifugation method at 55 mg/kg/day relative to control; assay type: functional; summary of the method: as §5
Rattus norvegicus [20] = experiment: Weight gain in cholesterol-fed male rats at 55 mg/kg/day relative to control; assay type: functional; summary of the method: as §2
Rattus norvegicus [21] = experiment: Triglyceride level in cholesterol-fed male rats at 55 mg/kg/day relative to control; assay type: functional; summary of the method: as §3
Rattus norvegicus [22] = experiment: Increase of Apolipoprotein A-I level in cholesterol-fed male rats at 55 mg/kg/day relative to control; assay type: functional; summary of the method: as §6
Rattus norvegicus [23] = experiment: Increase of total cholesterol level in cholesterol-fed male rats at 55 mg/kg/day relative to control; assay type: functional; summary of the method: as §1
Rattus norvegicus [24] = experiment: Weight gain in cholesterol-fed male rats at 78 mg/kg/day relative to control; assay type: functional; summary of the method: as §2
Rattus norvegicus [25] = experiment: Increase of HDL level in cholesterol-fed male rats by ultracentrifugation method at 78 mg/kg/day relative to control; assay type: functional
Summary of the method: (§7)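 Compound given in the diet, ad libitum, to groups of six male Sprague–Dawley rats on a cholesterol diet for 8 days. Serum lipoproteins were separated by classical ultracentrifugation, and HDL cholesterol was quantitated by an enzymatic colorimetric method. Results are reported as % change relative to untreated controls, with significance at p < 0.05 versus controls.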

Rattus norvegicus [26] = experiment: Triglyceride level in cholesterol-fed male rats at 78 mg/kg/day relative to control; assay type: functional; summary of the method: as §3
Rattus norvegicus [27] = experiment: Increase of total cholesterol level in cholesterol-fed male rats at 78 mg/kg/day relative to control; assay type: functional; summary of the method: as §1
Rattus norvegicus [28] = experiment: Increase of HDL level in cholesterol-fed male rats by FPLC method at 78 mg/kg/day relative to control; assay type: functional; summary of the method: as §4
Rattus norvegicus [29] = experiment: Increase of Apolipoprotein A-I level in cholesterol-fed male rats at 78 mg/kg/day relative to control; assay type: functional; summary of the method: as §6
Rattus norvegicus [30] = experiment: Triglyceride level in cholesterol-fed male rats at 50 mg/kg/day relative to control; assay type: functional; summary of the method: as §3
Hamster [31] = experiment: Increase of HDL cholesterol in normal-fed hamster at 45 mg/kg/day; assay type: functional, organism-based; conditions: Cricetinae
Rattus norvegicus [32] = experiment: Increase of total cholesterol level in cholesterol-fed male rats at 50 mg/kg/day relative to control; assay type: functional; summary of the method: as §1
Canis familiaris = experiment: Increase of HDL cholesterol in normal-fed dog at 250 mg/kg/day; assay type: functional, organism-based; conditions: Canis lupus familiaris
Rattus norvegicus [33] = experiment: Increase of Apo A-I level in cholesterol-fed male rats at 50 mg/kg/day relative to control; assay type: functional; summary of the method: as §6
Rattus norvegicus [34] = experiment: Increase of HDL cholesterol in normal-fed rat at 50 mg/kg/day; assay type: functional
Rattus norvegicus [35] = experiment: Increase of HDL level in cholesterol-fed male rats by ultracentrifugation method at 50 mg/kg/day relative to control; assay type: functional; summary of the method: as §5
Rattus norvegicus [36] = experiment: Increase of HDL level in cholesterol-fed male rats by FPLC method at 50 mg/kg/day relative to control; assay type: functional; summary of the method: as §4
Hamster [37] = experiment: Increase of HDL cholesterol in chow-fed hamster at 45 mg/kg/day; assay type: functional, organism-based; conditions: Cricetulus griseus
Rattus norvegicus [38] = experiment: Weight gain in cholesterol-fed male rats at 50 mg/kg/day relative to control; assay type: functional; summary of the method: as §2
Rattus norvegicus [39] = experiment: Triglyceride level in cholesterol-fed male rats at 77 mg/kg/day relative to control; assay type: functional; summary of the method: as §3
Rattus norvegicus [40] = experiment: Increase of HDL level in cholesterol-fed male rats by ultracentrifugation method at 77 mg/kg/day relative to control; assay type: functional; summary of the method: as §7
Rattus norvegicus [41] = experiment: Increase of Apolipoprotein A-I level in cholesterol-fed male rats at 77 mg/kg/day relative to control; assay type: functional; summary of the method: as §6
Rattus norvegicus [42] = experiment: Increase of total cholesterol level in cholesterol-fed male rats at 77 mg/kg/day relative to control; assay type: functional; summary of the method: as §1
Rattus norvegicus [43] = experiment: Increase of HDL level in cholesterol-fed male rats by FPLC method at 77 mg/kg/day relative to control; assay type: functional; summary of the method: as §4
Rattus norvegicus [44] = experiment: Weight gain in cholesterol-fed male rats at 77 mg/kg/day relative to control; assay type: functional; summary of the method: as §2

- EC50 [4]: > 100 µM
- EC50 [7]: > 100 µM
Compound: CC[C@H]1CCCCN1/C(S)=N/c1cc(Cl)ccc1C
- Activity (Rattus norvegicus [1]): 129%
- Activity (Rattus norvegicus [2]): 126%
- Activity (Rattus norvegicus [3]): -88%
- Activity (Rattus norvegicus [5]): -56%
- Activity (Rattus norvegicus [6]): 404%
- Activity (Rattus norvegicus [8]): 85%
- Activity (Rattus norvegicus [9]): 124%
- Activity (Rattus norvegicus [10]): 39%

- EC50 [4]: > 100 µM
- EC50 [7]: > 100 µM
Compound: CC[C@@H]1CCCCN1/C(S)=N/c1cc(Cl)ccc1C
- Activity (Rattus norvegicus [1]): 105%
- Activity (Rattus norvegicus [11]): -54%
- Activity (Rattus norvegicus [12]): 167%
- Activity (Rattus norvegicus [13]): -105%
- Activity (Rattus norvegicus [14]): 614%
- Activity (Rattus norvegicus [15]): 30%
- Activity (Rattus norvegicus [8]): 80%
- Activity (Rattus norvegicus [16]): 129%

Compound: CCCC/N=C(\S)Nc1cc(Cl)ccc1C
- Activity (Rattus norvegicus [17]): 203%
- Activity (Rattus norvegicus [1]): 44%
- Activity (Rattus norvegicus [18]): 93%
- Activity (Rattus norvegicus [19]): 100%
- Activity (Rattus norvegicus [20]): -53%
- Activity (Rattus norvegicus [8]): 79%
- Activity (Rattus norvegicus [21]): -44%
- Activity (Rattus norvegicus [22]): 38%
- Activity (Rattus norvegicus [23]): 39%

Compound: CCC/N=C(\S)Nc1cc(Cl)ccc1OC
- Activity (Rattus norvegicus [24]): -6%
- Activity (Rattus norvegicus [1]): 44%
- Activity (Rattus norvegicus [25]): 99%
- Activity (Rattus norvegicus [26]): -43%
- Activity (Rattus norvegicus [27]): 49%
- Activity (Rattus norvegicus [28]): 97%
- Activity (Rattus norvegicus [29]): 58%

Compound: Cc1ccc(C)c(OCCCC(C)(C)C(=O)O)c1 [GEMFIBROZIL]
- Activity (Rattus norvegicus [30]): -29%
- Activity (Hamster [31]): inactive
- Activity (Rattus norvegicus [32]): -23%
- Activity (Canis familiaris): inactive
- Activity (Rattus norvegicus [33]): 54%
- Activity (Rattus norvegicus [34]): 25%
- Activity (Rattus norvegicus [35]): 104%
- Activity (Rattus norvegicus [36]): 139%
- Activity (Hamster [37]): inactive
- Activity (Rattus norvegicus [38]): 2%

Compound: Cc1ccc(Cl)cc1/N=C(\S)NCc1ccccc1
- Activity (Rattus norvegicus [39]): -21%
- Activity (Rattus norvegicus [40]): 135%
- Activity (Rattus norvegicus [41]): 27%
- Activity (Rattus norvegicus [42]): 97%
- Activity (Rattus norvegicus [43]): 136%
- Activity (Rattus norvegicus [44]): 41%

Compound: Cc1ccc(Cl)cc1/N=C(\S)NCCO
- Activity (Rattus norvegicus [17]): 241%
- Activity (Rattus norvegicus [19]): 75%
- Activity (Rattus norvegicus [20]): -104%
- Activity (Rattus norvegicus [21]): -53%
- Activity (Rattus norvegicus [22]): 48%
- Activity (Rattus norvegicus [23]): 39%
